What is called EC50 is the midpoint of the concentration-response curve.

Here are results for five molecules from ChEMBL document CHEMBL1914309, “Binding of isoxazole and pyrazole derivatives of curcumin with the activator binding domain of novel protein kinase C” (Bioorg Med Chem, 2011).

Series [1] addresses Protein kinase C theta type (Homo sapiens, UniProt Q04759). The series is described as follows: Binding affinity to PKCtheta C1B subdomain after 1 hr by fluorescence quenching analysis. The method, boiled down:
(§1)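 Purified C1B subdomain of PKC delta, epsilon or theta was titrated with ligand in 50 mM Tris, 150 mM NaCl, 2 mM DTT, ZnSO4, pH 7.2, at 25 °C. Intrinsic fluorescence was excited at 280 nm and emission recorded from 300–550 nm. (F0−F)/F at 350 nm was plotted against ligand concentration, and the curve was fitted to a modified Hill equation to give EC50 and Hill coefficient.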

Series [2] is described as follows: Selectivity ratio of EC50 for PKCdelta C1B subdomain to EC50 for PKCtheta C1B subdomain. The method, boiled down:
(§2)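 Ratios of EC50 values, each taken from a modified-Hill fit of intrinsic tryptophan/tyrosine fluorescence quenching (excitation 280 nm, read at 350 nm) of the C1B subdomains in Tris/NaCl/DTT/ZnSO4 buffer, pH 7.2, at 25 °C.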

Series [3] in a line: Selectivity ratio of EC50 for PKCepsilon C1B subdomain to EC50 for PKCtheta C1B subdomain. The method, boiled down:
as §2

In series [4] the target is T1, Protein kinase C epsilon type (Homo sapiens, UniProt Q02156).
T1 sequence (Q02156 whole entry): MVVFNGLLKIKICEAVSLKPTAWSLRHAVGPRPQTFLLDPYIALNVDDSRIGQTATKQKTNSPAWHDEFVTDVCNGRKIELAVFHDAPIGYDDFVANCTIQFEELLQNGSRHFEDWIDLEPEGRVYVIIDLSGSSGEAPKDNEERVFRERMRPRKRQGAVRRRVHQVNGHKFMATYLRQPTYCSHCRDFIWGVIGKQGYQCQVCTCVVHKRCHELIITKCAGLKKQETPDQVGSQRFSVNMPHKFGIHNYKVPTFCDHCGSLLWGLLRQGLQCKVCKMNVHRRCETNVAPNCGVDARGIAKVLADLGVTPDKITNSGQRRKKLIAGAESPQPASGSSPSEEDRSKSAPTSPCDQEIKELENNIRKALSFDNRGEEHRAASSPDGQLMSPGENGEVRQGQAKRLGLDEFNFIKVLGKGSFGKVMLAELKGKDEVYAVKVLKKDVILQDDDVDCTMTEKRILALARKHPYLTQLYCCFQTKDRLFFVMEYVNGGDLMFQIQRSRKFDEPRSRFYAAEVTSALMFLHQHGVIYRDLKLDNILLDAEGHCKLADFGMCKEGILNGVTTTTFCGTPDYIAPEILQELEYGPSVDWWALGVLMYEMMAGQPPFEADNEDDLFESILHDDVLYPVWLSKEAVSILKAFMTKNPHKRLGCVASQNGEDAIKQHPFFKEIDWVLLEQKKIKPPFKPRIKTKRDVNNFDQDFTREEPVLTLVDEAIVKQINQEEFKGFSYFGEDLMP
The series is described as follows: Binding affinity to PKCepsilon C1B subdomain after 1 hr by fluorescence quenching analysis. The method, boiled down:
as §1

The target in series [5] is Protein kinase C delta type (Homo sapiens, UniProt Q05655). Description: Binding affinity to PKCdelta C1B subdomain after 1 hr by fluorescence quenching analysis. The essentials:
as §1

The nature of series [6]: Solubility of the compound. It counts as physicochemical.

Protein kinase C theta type, sequence (Q04759 whole entry): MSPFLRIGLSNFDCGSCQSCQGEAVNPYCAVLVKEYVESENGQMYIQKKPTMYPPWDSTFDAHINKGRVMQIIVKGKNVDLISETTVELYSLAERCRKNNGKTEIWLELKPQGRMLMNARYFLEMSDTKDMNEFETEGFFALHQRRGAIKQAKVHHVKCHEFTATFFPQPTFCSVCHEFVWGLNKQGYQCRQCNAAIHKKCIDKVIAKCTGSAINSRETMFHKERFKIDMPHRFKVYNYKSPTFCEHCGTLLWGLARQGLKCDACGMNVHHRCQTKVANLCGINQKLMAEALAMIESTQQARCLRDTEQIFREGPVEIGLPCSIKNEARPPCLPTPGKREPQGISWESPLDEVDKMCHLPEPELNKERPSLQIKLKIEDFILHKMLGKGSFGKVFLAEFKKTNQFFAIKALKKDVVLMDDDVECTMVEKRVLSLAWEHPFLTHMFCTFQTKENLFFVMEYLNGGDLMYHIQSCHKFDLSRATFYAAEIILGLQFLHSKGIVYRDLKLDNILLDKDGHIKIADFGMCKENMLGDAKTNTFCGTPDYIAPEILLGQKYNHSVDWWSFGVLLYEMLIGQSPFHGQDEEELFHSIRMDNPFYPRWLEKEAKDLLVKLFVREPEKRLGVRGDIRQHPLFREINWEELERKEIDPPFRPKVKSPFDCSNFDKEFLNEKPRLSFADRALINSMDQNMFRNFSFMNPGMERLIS
Protein kinase C delta type, sequence (Q05655 whole entry): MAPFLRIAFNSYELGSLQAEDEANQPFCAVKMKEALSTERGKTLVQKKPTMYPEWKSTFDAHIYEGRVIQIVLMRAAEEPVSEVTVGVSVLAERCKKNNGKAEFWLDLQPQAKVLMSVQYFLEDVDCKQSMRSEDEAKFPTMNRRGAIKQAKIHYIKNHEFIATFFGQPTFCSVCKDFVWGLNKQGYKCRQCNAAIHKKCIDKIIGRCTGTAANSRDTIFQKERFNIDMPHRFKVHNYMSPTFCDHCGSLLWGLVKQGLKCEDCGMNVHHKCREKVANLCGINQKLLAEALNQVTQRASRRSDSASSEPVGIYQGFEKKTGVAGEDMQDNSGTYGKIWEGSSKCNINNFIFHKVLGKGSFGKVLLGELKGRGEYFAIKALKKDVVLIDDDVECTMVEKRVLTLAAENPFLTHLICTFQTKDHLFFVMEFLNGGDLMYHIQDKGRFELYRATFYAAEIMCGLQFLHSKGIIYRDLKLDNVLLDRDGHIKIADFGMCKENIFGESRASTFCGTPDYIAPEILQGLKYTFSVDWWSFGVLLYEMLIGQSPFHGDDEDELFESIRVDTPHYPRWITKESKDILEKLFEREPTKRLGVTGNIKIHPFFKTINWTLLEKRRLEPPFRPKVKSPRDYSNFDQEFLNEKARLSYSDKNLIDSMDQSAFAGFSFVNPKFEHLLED

With `COc1cc(/C=C/c2cc(/C=C/c3ccc(O)c(OC)c3)on2)ccc1O`, the EC50 in series [1] was determined as 3.16 µM; in series [4], 11.8 µM; in series [5] it was 11.5 µM. Further, the Ratio EC50 in series [2] and in series [3] was 3 in each case.

Consider `CCCCCCCCOc1ccc(/C=C/c2cc(/C=C/c3ccc(OCCCCCCCC)c(OC)c3)on2)cc1OC`, for which the solubility result in series [6] is listed as “Insoluble”.

In the case of `CCCCOc1ccc(/C=C/c2cc(/C=C/c3ccc(O)c(OC)c3)n[nH]2)cc1OC`, the EC50 turned out to be 15.8 µM in series [1], 16.1 µM in series [4] and 21.6 µM in series [5].

Turning to `CCCCOc1ccc(/C=C/c2cc(/C=C/c3ccc(OCCCC)c(OC)c3)on2)cc1OC`, the EC50 in series [1] came out at 7.14 µM; in series [4], 23.4 µM; in series [5], 25.2 µM.

For `COc1cc(/C=C/c2cc(/C=C/c3ccc(O)c(OC)c3)[nH]n2)ccc1O` [CURCUMIN PYRAZOLE], the concentration for a half-maximal effect (EC50) in series [1] amounted to 7.25 µM; in series [4] it was 18.8 µM; in series [5], 15 µM. Also, the Ratio EC50 in series [2] and in series [3] was 2 in each case.
